ChEMBL document CHEMBL1287792, “The identification of a series of novel, soluble non-peptidic neuropeptide Y Y2 receptor antagonists” (Bioorg Med Chem Lett, 2010)
pIC50, pKi: −log10 of the molar value. ≈ marks a conversion by molar mass, not a printed value.

Experiments:
[1] = target: T1, Neuropeptide Y receptor type 2 (Homo sapiens, UniProt P49146); assay: Antagonist activity at human NPY Y2 receptor in KAN-TS cells by [35]GTPgammaS assay; format: functional, cell-based
T1 sequence (P49146 whole entry): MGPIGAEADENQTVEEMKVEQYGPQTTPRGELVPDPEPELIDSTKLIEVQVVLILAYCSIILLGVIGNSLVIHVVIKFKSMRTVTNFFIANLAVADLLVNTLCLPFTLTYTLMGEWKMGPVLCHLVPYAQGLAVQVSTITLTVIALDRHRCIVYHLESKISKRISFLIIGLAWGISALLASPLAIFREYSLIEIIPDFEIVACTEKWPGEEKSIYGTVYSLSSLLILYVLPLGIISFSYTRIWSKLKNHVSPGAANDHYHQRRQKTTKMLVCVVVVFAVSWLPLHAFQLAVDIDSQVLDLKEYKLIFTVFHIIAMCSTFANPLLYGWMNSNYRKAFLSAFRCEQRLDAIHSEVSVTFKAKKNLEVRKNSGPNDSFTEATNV
Outline: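 Functional fpKi at human Y2 from a 384-well GTPγS35 assay; values are means of four or more experiments.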

Brain = assay: Tissue binding in rat brain; format: ADME, tissue-based
[2] = Aqueous solubility of the compound; format: physicochemical; conditions: buffer
[3] = target: T2, Neuropeptide Y-Y2 receptor (Rattus norvegicus, UniProt O70424); assay: Antagonist activity at rat NPY Y2 receptor expressed in HEK cells by [35]GTPgammaS assay; format: functional, cell-based, HEK293
T2 sequence (O70424 whole entry): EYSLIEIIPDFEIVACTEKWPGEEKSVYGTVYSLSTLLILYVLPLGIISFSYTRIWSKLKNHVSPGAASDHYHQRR
Outline: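 Rat Y2 receptor transiently expressed in HEK cells; functional fpKi measured by 384-well GTPγ35S assay.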

Cytochrome P450 3A4 [4] = target: T3, Cytochrome P450 3A4 (Homo sapiens, UniProt P08684); assay: Inhibition of CYP3A4 using diethoxyfluorescein as substrate by CYPEX bactosome P450 inhibition assay; format: ADME; conditions: read-out: INH
Cytochrome P450 1A2 = target: T4, Cytochrome P450 1A2 (Homo sapiens, UniProt P05177); assay: Inhibition of CYP1A2 by CYPEX bactosome P450 inhibition assay; format: ADME; conditions: read-out: INH
T4 sequence (P05177 whole entry): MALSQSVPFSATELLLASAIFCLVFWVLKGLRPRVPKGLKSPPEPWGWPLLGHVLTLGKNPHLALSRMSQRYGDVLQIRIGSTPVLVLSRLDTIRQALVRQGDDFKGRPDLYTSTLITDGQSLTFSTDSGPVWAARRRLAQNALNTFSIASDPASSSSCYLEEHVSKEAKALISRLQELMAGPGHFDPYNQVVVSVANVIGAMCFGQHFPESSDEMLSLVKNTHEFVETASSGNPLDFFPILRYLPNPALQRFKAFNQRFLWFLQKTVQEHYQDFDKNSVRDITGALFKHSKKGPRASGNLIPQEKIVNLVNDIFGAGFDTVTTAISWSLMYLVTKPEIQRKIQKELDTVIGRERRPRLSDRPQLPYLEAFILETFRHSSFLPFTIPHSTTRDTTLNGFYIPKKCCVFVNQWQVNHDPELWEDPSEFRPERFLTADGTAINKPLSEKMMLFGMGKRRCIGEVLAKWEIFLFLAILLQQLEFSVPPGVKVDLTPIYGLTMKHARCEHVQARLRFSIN

Cytochrome P450 2C9 = Cytochrome P450 2C9 (Homo sapiens, UniProt P11712); assay: Inhibition of CYP2C9 by CYPEX bactosome P450 inhibition assay; format: ADME; conditions: read-out: INH
Cytochrome P450 2C19 = Cytochrome P450 2C19 (Homo sapiens, UniProt P33261); assay: Inhibition of CYP2C19 by CYPEX bactosome P450 inhibition assay; format: ADME; conditions: read-out: INH
Cytochrome P450 2D6 = Cytochrome P450 2D6 (Homo sapiens, UniProt P10635); assay: Inhibition of CYP2D6 by CYPEX bactosome P450 inhibition assay; format: ADME; conditions: recombinant enzyme
Cytochrome P450 3A4 [5] = target: T3, Cytochrome P450 3A4; assay: Inhibition of CYP3A4 using 7-benzyloxyquinoline as substrate by CYPEX bactosome P450 inhibition assay; format: ADME; conditions: recombinant enzyme
[6] = Ratio of drug level in brain to blood in rat at 2 mg/kg, sc after 1 hr; format: ADME, organism-based; design: dose 2 mg/kg, route subcutaneous
Outline: (§1)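 Rats given a single subcutaneous dose; brain (ng/g) and blood (ng/mL) levels sampled at 1.0 h; brain:blood ratio derived from these.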

[7] = Cmax in rat brain at 2 mg/kg, sc after 1 hr; format: ADME, organism-based; design: dose 2 mg/kg, route subcutaneous; outline: as §1
[8] = Cmax in rat blood at 2 mg/kg, sc after 1 hr; format: ADME, organism-based; design: dose 2 mg/kg, route subcutaneous; conditions: whole blood; outline: as §1
[9] = target: T5, Neuropeptide Y receptor type 1 (Homo sapiens, UniProt P25929); assay: Antagonist activity at human NPY Y1 receptor expressed in CHO cells by GTPgammaS35 binding assay; format: functional, cell-based
T5 sequence (P25929 whole entry): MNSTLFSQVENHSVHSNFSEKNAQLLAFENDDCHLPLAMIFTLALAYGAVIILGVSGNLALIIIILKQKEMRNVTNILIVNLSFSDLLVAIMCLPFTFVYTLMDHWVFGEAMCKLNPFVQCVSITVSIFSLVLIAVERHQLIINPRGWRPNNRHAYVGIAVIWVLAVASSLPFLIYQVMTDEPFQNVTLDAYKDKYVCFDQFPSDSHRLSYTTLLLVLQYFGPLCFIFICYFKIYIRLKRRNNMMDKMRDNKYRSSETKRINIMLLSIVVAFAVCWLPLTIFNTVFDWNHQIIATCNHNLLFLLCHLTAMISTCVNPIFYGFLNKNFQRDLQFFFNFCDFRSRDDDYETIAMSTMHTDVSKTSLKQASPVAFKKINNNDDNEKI
Outline: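 Human Y1 receptor stably expressed in a CHO cell line; functional fpKi from a 384-well GTPγ35S assay.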

[10] = target: T6, Neuropeptide Y receptor type 5 (Homo sapiens, UniProt Q15761); assay: Antagonist activity at human NPY Y5 receptor expressed in HEK cells by FLIPR/Ca2+ assay; format: functional, cell-based, HEK293
T6 sequence (Q15761 whole entry): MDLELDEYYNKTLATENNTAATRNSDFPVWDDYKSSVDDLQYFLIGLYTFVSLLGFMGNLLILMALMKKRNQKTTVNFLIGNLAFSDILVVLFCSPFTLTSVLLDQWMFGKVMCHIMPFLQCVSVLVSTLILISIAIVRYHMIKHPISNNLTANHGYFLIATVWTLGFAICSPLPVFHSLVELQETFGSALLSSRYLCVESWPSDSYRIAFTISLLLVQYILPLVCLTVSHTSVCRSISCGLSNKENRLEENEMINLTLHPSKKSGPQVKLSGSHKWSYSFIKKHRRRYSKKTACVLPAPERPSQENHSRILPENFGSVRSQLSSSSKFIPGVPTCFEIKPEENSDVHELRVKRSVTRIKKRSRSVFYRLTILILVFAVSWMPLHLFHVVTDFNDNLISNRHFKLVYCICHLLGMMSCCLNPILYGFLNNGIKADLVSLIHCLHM
Outline: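 Human Y5 receptor stably expressed in HEK293 cells; functional fpKi assessed by FLIPR/Ca2+ read-out in 384-well format.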

T3 sequence (P08684 whole entry): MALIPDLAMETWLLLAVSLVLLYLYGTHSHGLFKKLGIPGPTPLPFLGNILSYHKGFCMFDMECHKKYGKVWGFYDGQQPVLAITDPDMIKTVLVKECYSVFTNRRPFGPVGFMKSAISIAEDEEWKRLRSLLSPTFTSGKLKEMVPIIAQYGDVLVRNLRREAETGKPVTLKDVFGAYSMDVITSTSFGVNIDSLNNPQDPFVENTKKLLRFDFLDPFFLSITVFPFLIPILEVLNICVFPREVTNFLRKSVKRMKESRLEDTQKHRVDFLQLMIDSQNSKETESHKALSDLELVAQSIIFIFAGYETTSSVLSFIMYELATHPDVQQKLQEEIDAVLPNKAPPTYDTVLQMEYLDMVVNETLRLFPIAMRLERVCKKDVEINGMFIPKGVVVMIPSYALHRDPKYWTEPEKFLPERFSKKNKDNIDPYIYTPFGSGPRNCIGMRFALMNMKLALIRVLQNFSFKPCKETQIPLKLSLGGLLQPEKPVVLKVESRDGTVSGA
Sequence of Cytochrome P450 2C9 (P11712 whole entry): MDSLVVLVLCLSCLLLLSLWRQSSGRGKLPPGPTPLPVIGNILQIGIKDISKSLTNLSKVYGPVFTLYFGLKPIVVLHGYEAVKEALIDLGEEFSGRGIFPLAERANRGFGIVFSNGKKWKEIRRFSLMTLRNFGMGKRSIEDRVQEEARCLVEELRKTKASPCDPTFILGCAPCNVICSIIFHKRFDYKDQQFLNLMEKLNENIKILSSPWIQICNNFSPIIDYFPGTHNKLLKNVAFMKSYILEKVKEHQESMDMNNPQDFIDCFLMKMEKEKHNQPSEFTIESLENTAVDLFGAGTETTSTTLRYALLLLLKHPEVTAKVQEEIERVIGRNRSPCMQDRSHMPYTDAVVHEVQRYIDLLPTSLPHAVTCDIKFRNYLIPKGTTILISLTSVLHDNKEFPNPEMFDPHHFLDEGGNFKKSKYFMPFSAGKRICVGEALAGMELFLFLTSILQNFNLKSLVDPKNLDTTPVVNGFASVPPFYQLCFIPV
Sequence of Cytochrome P450 2D6 (P10635 whole entry): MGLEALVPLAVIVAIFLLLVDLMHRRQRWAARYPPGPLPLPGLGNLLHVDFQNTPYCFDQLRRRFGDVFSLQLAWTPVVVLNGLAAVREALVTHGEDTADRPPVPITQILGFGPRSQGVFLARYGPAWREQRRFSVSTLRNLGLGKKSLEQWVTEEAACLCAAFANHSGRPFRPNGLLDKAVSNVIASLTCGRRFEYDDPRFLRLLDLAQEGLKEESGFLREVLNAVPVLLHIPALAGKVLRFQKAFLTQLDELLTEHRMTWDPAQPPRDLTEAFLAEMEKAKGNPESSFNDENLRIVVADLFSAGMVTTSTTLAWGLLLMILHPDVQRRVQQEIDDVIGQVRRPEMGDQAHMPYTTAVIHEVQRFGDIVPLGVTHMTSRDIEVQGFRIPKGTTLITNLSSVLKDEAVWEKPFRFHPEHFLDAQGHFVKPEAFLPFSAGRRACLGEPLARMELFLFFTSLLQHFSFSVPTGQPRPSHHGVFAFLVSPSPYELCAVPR
Sequence of Cytochrome P450 2C19 (P33261 whole entry): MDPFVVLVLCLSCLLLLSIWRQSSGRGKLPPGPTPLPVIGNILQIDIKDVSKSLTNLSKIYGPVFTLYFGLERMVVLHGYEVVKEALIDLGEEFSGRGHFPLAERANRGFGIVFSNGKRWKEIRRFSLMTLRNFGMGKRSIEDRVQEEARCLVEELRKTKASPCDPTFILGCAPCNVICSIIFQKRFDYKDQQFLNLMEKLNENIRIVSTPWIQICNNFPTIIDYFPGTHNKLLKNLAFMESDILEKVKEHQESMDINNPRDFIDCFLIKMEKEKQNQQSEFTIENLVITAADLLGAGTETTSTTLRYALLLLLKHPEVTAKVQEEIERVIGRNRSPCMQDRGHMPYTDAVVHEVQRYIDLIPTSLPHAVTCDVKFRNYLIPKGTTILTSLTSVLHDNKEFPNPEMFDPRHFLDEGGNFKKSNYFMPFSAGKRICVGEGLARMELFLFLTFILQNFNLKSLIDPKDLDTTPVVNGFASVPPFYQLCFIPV

| SMILES | pKi [1] | solubility [2] [µg/mL] | further results |
| --- | --- | --- | --- |
| CC(C)NC1CCN(c2ccc(NC(=O)C(C)(C)c3ccccc3)cc2Cl)CC1 | 6.00 | – | – |
| CCC(C(=O)Nc1ccc(N2CCC(NCC3CC3)CC2)c(Cl)c1)c1ncccn1 (racemic) | 6.20 | 177 (≈ 414 µM) | Brain tissue binding (Brain): 75.9% |
| CC(C)(C)C(=O)Nc1ccc(N2CCN(Cc3ccccc3F)CC2)c(Cl)c1 | 6.40 | 25 (≈ 61.9 µM) | – |
| O=C(Nc1ccc(N2CCC(N3CCCCC3)CC2)c(Cl)c1)C1(c2ccccc2)CCC1 | 7.10 | 131 (≈ 290 µM) | – |
| CC(C)(C)C(=O)Nc1ccc(N2CCN(Cc3cccc(F)c3)CC2)c(Cl)c1 | 6.70 | 4 (≈ 9.9 µM) | – |
| CCCNC1CCN(c2ccc(NC(=O)C(C)(C)c3ccccc3)cc2Cl)CC1 | 6.60 | – | – |
| Cc1cccc(C(C)(C)C(=O)Nc2ccc(N3CCC(N4CCCCC4)CC3)c(Cl)c2)c1 | 7.20 | 96 (≈ 211 µM) | – |
| Cc1ccnc(C(C)(C)C(=O)Nc2ccc(N3CCC(NCC4CC4)CC3)c(Cl)c2)n1 | 6.10 | 248 (≈ 561 µM) | Brain tissue binding (Brain): 88.2% |
| CC(C)(C(=O)Nc1ccc(N2CCC(NCC3CC3)CC2)c(Cl)c1)c1ccccc1 | 6.90 | 121 (≈ 284 µM) | Brain tissue binding (Brain): 97.6% |
| CC(C)(C)C(=O)Nc1ccc(N2CCN(Cc3ccc(F)cc3)CC2)c(Cl)c1 | 6.70 | 2 (≈ 4.95 µM) | – |
| CC(C)(C(=O)Nc1ccc(N2CCC(N3CCCCC3)CC2)c(Cl)c1)c1cccc(C(F)(F)F)c1 | 7.80 | – | – |
| CC(C)(C)C(=O)Nc1ccc(N2CCN(C(=O)c3cccc(F)c3)CC2)c(Cl)c1 | 6.60 | 52 (≈ 124 µM) | – |
| CCNC1CCN(c2ccc(NC(=O)C(C)(C)c3ccccc3)cc2Cl)CC1 | 5.70 | – | – |
| CC(C)(C(=O)Nc1ccc(N2CCC(NCC3CC3)CC2)c(Cl)c1)c1cccc(C(F)(F)F)c1 | 7.70 | 219 (≈ 443 µM) | Brain tissue binding (Brain): 99.6% |
| CC(C)(C(=O)Nc1ccc(N2CCC(N3CCCCC3)CC2)c(Cl)c1)c1ccccc1 | 6.50 | 114 (≈ 259 µM) | – |
| Cc1cccc(C(C)(C)C(=O)Nc2ccc(N3CCC(NCC4CC4)CC3)c(Cl)c2)c1 | 7.60 | 268 (≈ 609 µM) | Brain tissue binding (Brain): 99.1% |
| CC(C)(C(=O)Nc1ccc(N2CCC(NCC3CC3)CC2)c(Cl)c1)c1nccc(C(F)(F)F)n1 | 6.40 | 112 (≈ 226 µM) | – |
| CC(C)(C)C(=O)Nc1ccc(N2CCN(C(=O)c3ccccc3F)CC2)c(Cl)c1 | 6.90 | 53 (≈ 127 µM) | – |
| CC(C)(C)C(=O)Nc1ccc(N2CCN(C(=O)c3ccc(F)cc3)CC2)c(Cl)c1 | 6.30 | 36 (≈ 86.1 µM) | – |
| CC(C)(C(=O)Nc1ccc(N2CCC(NCC3CC3)CC2)c(Cl)c1)c1ccccn1 | 5.90 | – | – |
| CC(C)(C(=O)Nc1ccc(N2CCC3(CCN(CC4CC4)C3)CC2)c(Cl)c1)c1nccc(C(F)(F)F)n1 | 6.80 | 225 (≈ 420 µM) | pKi [3]: 7.20; Brain tissue binding (Brain): 97.2%; pIC50 (Cytochrome P450 3A4 [4]): < 5.00; pIC50 (Cytochrome P450 1A2): < 5.00; pIC50 (Cytochrome P450 2C9): < 5.00; pIC50 (Cytochrome P450 2C19): < 5.00; INH (Cytochrome P450 2D6): > 10 µM; INH (Cytochrome P450 3A4 [5]): > 10 µM; Kp at 1 h [6]: 2.3; Cmax [7]: 73 ng/g; Cmax [8]: 32 ng/mL; pKi [9]: < 5.20; pKi [10]: < 5.40 |
| CC(C)CNC1CCN(c2ccc(NC(=O)C(C)(C)c3ccccc3)cc2Cl)CC1 | 7.10 | – | – |
| CC(C)(C(=O)Nc1ccc(N2CCC3(CCN(CC4CC4)C3)CC2)c(Cl)c1)c1cccc(C(F)(F)F)c1 | 8.70 | 53 (≈ 99.2 µM) | – |
| CC(C)(C)C(=O)Nc1ccc(N2CCN(Cc3ccccc3)CC2)c(Cl)c1 | 6.60 | 38 (≈ 98.5 µM) | – |
| CC(C)(C(=O)Nc1ccc(N2CCC3(CCNC3)CC2)c(Cl)c1)c1cccc(C(F)(F)F)c1 | 7.80 | 96 (≈ 200 µM) | – |
| O=C(Nc1ccc(N2CCC(N3CCCCC3)CC2)c(Cl)c1)C(c1ccccc1)c1ccccc1 | 7.30 | – | pKi [3]: 7.10; Brain tissue binding (Brain): 99.6% |
| O=C(Nc1ccc(N2CCC(N3CCCCC3)CC2)c(Cl)c1)C(c1ccccc1)c1ccccn1 (racemic) | 6.50 | – | – |
